Screens: PubChem BioAssay, Johns Hopkins Ion Channel Center
MrgX1 PAM = human MrgX1 positive allosteric modulation, primary screen; MrgX1-HEK293, Fluo-4 calcium flux, FDSS; active compounds read high; B-score at 10 µM; 310,000 tested, 0.63% active; AID 588675;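 active = plate-corrected calcium response at least 3 library SD above typical, normal starting fluorescence, not activating the receptor alone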;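 also: compound read alongside a low EC10 to EC30 dose of BAM8-22 agonist; peak minus trough fluorescence over baseline measured at the second addition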
Target sequence (Q96LB2 whole entry, looked up): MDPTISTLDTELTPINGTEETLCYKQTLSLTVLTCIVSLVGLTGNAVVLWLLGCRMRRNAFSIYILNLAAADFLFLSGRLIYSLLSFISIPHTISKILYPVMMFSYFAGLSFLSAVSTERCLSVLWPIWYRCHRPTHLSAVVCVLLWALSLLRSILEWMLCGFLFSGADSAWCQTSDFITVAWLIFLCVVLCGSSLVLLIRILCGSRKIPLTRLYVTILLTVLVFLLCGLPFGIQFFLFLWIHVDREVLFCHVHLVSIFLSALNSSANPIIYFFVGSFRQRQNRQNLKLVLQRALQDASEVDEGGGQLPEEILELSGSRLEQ
RGS4 block = human RGS4 inhibition; AID 463165; B-score at 10 µM; 310,000 tested, 0.45% active; HEK293 M3R/RGS4 inducible, Fluo-4 calcium flux; active compounds read high; triggered by carbachol at its EC20; P49798;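 active = B-score, a plate-corrected calcium signal, over three deviations above library mean, with baseline fluorescence within five deviations of library mean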;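 also: RGS4 expression induced by doxycycline in cells with stable M3 receptor; B-score is computed from the integrated fluorescence ratio over baseline after carbachol; higher B-score means a larger calcium signal and so more RGS4 inhibition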
Target sequence (P49798 whole entry, looked up): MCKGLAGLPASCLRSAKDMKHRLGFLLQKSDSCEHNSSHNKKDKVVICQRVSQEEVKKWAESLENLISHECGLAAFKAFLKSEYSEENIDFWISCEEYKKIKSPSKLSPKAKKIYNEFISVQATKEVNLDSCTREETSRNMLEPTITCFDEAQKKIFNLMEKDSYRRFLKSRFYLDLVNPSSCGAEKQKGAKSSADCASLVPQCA
MrgX1 antag = blocks BAM8-22 activation of human MrgX1 receptor | Q96LB2 | MRGX1-HEK293 calcium flux, Fluo-4, BAM8-22 antagonism; active compounds read low | B-score at 10 µM | 310,000 tested, 1.3% active | AID 588676;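 active = calcium-response B-score plate-corrected more than 3 library SD below zero, starting fluorescence within 5 deviations, no agonist response on first addition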;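 also: peak minus trough fluorescence over baseline after final BAM8-22 challenge near maximal dose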
MrgX1 ag = activates human MrgX1 receptor signaling. Q96LB2. MrgX1-HEK293 cells, Fluo-4 calcium fluorescence, agonist mode; active compounds read high. B-score at 10 µM. 310,000 tested, 0.44% active;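 active = calcium response B-score plate-corrected fluorescence ratio at least 3 library SD, with starting fluorescence B-score inside 5 SD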
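Test system: HEK293 cells stably expressing human MrgX1 receptor; Input: fifteen thousand cells per well; Dosing: compound delivered in addition one of three; Schedule: overnight seeding, then 1 h dark dye loading; Technique: Fluo-4 NW calcium fluorescence; Measure: B-scored fluorescence response ratio; Controls: positive and negative controls per plate.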
RGS4 pot = potentiators or activators of RGS4; 310,000 tested, 0.92% active; AID 463111; HEK293 M3R/inducible RGS4, carbachol calcium flux Fluo4; active compounds read low; B-score at 10 µM;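 active = B-score of the integrated calcium signal more than 4 SD below the library mean, with starting fluorescence not abnormally high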;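 also: negative B-score means reduced calcium response which marks RGS4 activation or potentiation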
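Material: Inducible-RGS4 HEK293 cells carrying M3 receptor; also added: carbachol at ECmax as muscarinic agonist stimulus; incubation: compound preincubation 20 min at room temperature before agonist; signal: Fluo4-AM (2 µM) calcium-flux fluorescence, kinetic read; measure: integrated calcium ratio converted to B score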
* hit, by the source's call; i = inactive; x = no result shown. Only some compounds are listed: those with a hit (about 3.5% of all), similar ones and a draw of the others.

SMILES | MrgX1 PAM | RGS4 block | MrgX1 antag | MrgX1 ag | RGS4 pot
O=C1/C(=C/c2ccccn2)COc2ccccc21 | 6.7* | i | i | i | i
CN(CC(=O)NCc1ccc(F)cc1)CC(=O)Nc1ccc(Cl)c(C(F)(F)F)c1 | i | i | -5.6* | i | i
COc1ccc(N2CCN(CCNC(=O)c3ccc4c(c3)[nH]c(=S)n3c5ccccc5nc43)CC2)cc1 | i | i | i | i | i
Cc1ccc(N2C(=O)N3[C@H]4c5ccccc5OC[C@@H]4[C@@H](c4ccccc4)[C@@]3(C)C2=O)cc1 | i | i | i | i | i
O=C(NCc1cn2ccccc2n1)C1CCC(=O)N(Cc2ccccc2F)C1 (centres undefined) | i | i | i | i | i
CN1CCN(c2ncnc3c2c(-c2ccccc2)cn3-c2ccc(F)cc2)CC1 | i | i | i | i | i
O=C(N/N=C/c1c(O)ccc2ccccc12)c1ccc(Br)o1 | i | i | -5* | i | i
O=[N+]([O-])c1ccc(N/N=C2\CC3CC=CC23)cc1 (centres undefined) | 8.1* | i | i | i | i
CC1CCN(Cc2cc(=O)oc3cc4c(cc23)CCCC4)CC1 | 8.5* | i | i | i | i
CN1[C@@H]2CC[C@H]1CC(OC(=O)C(CO)c1ccccc1)C2 (some centres undefined) | i | i | i | i | -7*
CC1CCCCN1C(=O)c1c([N+](=O)[O-])cnn1C (centres undefined) | i | i | -9.2* | i | i
O=C1NN(c2cccc(Br)c2)C(=O)/C1=C/c1cccs1 | i | i | i | 30* | i
CCC(=O)c1ccccc1OCCCCn1cncn1 | i | i | i | i | i
COc1ccc(C(Sc2ccccc2)c2ccccc2)cc1OC (centres undefined) | i | i | i | i | i
CCN1C(=O)/C(=C2\SC(=S)N(NC(=O)c3ccccc3O)C2=O)c2ccccc21 | 15* | i | i | i | i
O=C1NC(=S)/C(=C\c2ccc(-c3ccccc3Cl)o2)S1 | i | i | i | i | -7.4*
CC1(C)CC(=O)c2c(O)cc(O)cc2O1 | i | i | i | i | i
COc1ccccc1NS(=O)(=O)c1cc(C(=O)NCc2ccncc2)ccc1C | i | i | i | i | i
O=C1NN(c2ccccc2)C(=O)/C1=C/c1cccs1 | i | i | i | 43* | i
O=C1CN=C(Nc2ccccc2Cl)N1Cc1ccc2c(c1)OCO2 | i | i | i | i | i
COc1ccc(NC(=O)c2cc(S(=O)(=O)N3CCc4ccccc43)cn2C)cc1OC | i | i | i | i | i
CN(C)c1ccc(/C=C(\Cl)c2nc3ccccc3s2)cc1 | i | x | i | i | x
CCOC(=O)c1c(-c2ccc(C)o2)csc1NC(=O)CN1CCCCC1 | i | i | i | i | i
CNc1nc(CC(C)=O)ns1 | i | i | i | i | i
CC(CC(=O)N(C)c1c(N)n(Cc2ccccc2)c(=O)[nH]c1=O)c1ccccc1 (centres undefined) | i | i | i | i | i
SMILES | MrgX1 PAM | RGS4 block | MrgX1 antag | MrgX1 ag | RGS4 pot
CN1CCC(OC(=O)COc2ccc(Br)cc2)CC1 | i | i | i | i | -7.5*
O=C(CN1CCN(C(=O)c2ccco2)CC1)N1CCc2[nH]c3ccccc3c2C1 | i | i | -5.9* | i | i
O=C(O)COc1cccc(/C=C2/SC(=S)N(Cc3ccccc3)C2=O)c1 | i | 5.7* | i | i | i
O=c1cc(C(F)(F)F)nc(SCc2cccc3ccccc23)[nH]1 | i | i | -5.1* | i | i
O=C(CCC(=O)c1ccc(Oc2ccccc2)cc1)Nc1ccc(C(=O)O)cc1 | i | i | i | i | i
O=S(=O)(c1ccc(Cl)cc1)N1CCN(CCc2ccncc2)CC1 | i | i | i | i | i
CCCn1nnc(NCc2ccc(OCc3cccs3)c(OC)c2)n1 | i | i | i | i | i
COc1ccc(/C=C/C(=O)C2CC2)cc1COc1cccc(C)c1C | i | i | i | i | i
CCCCCCCCCCCCCCCC[N+](C)(C)CCN(Cc1ccc(OC)cc1)c1ncccn1 | i | x | i | 56* | x
CC1Cc2ccccc2N1C(=O)CN1C(=O)NC(C)(CCc2ccccc2)C1=O (centres undefined) | i | i | i | i | i
Nc1ncnc(Oc2cccc3cccnc23)c1[N+](=O)[O-] | i | i | -5* | i | i
Cc1cccc(CSc2nnc(CCNC(=O)OC(C)(C)C)o2)c1 | i | i | i | i | i
CCc1ccc2oc(=O)cc(CN3CCC(C)CC3)c2c1 | i | i | i | 29* | i
O=C(NCCN1C(=O)S/C(=C\c2ccccc2F)C1=O)C1CCN(S(=O)(=O)c2cccs2)CC1 | i | i | -8.9* | i | i
CCn1c(-c2ccccc2Cl)nn(CC(=O)NCCc2ccccc2)c1=S | 12* | i | i | i | i
O=C(NCCCN1CCCC1)c1ccc2c(c1)N(Cc1ccccc1)CCS2 | i | i | i | i | -7.4*
COc1ccc(OC)c(CNn2c(-c3ccccc3F)nc3ccccc3c2=O)c1 | i | i | -4.8* | i | i
CCC(C)[C@H](NC(=O)C1CC(=O)N(c2ccc3c(c2)OCCO3)C1)C(=O)N1CCCCC1 (some centres undefined) | i | i | i | i | i
CCn1c(=S)sc2c(=O)n(-c3ccccc3)c(SC)nc21 | 7.7* | i | i | i | i
CCn1c(SCC(=O)N(C)CC(=O)Nc2ccc(F)c(F)c2F)nnc1-c1ccco1 | i | i | i | i | i
O=C(NC1CCN(Cc2ccccc2)CC1)c1ccccc1OCc1ccccc1Cl | 10* | i | i | i | i
CC(C)CN(C(=O)COC(=O)/C=C/c1cccs1)c1c(N)n(Cc2ccccc2)c(=O)[nH]c1=O | i | i | i | i | i
CCOc1ccc(-n2nc3c(=O)n(CCN4CCCCC4)nc(C)c3c2C)cc1 | i | i | i | i | -8.5*
